Assay outcomes deposited in PubChem by Johns Hopkins Ion Channel Center.
Hits are enriched below; roughly 2.3% of the tested compounds scored in any of these assays.
TRPC4 inh – inhibitors of mouse TRPC4 channel, primary screen, Fluo4 calcium, HEK293 TRPC4beta/mu-opioid cells | Short transient receptor potential channel 4 (Mus musculus), Q9QUQ5 | DAMGO-evoked Fluo4 calcium flux; stronger effect = lower value | B-score at 10 µM | 300,000 compounds, 0.39% hits;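 active = B-score over 3 SD under the library average, no early fluorescence shift, positive overall ratio signal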
Target sequence (Q9QUQ5 whole entry, looked up): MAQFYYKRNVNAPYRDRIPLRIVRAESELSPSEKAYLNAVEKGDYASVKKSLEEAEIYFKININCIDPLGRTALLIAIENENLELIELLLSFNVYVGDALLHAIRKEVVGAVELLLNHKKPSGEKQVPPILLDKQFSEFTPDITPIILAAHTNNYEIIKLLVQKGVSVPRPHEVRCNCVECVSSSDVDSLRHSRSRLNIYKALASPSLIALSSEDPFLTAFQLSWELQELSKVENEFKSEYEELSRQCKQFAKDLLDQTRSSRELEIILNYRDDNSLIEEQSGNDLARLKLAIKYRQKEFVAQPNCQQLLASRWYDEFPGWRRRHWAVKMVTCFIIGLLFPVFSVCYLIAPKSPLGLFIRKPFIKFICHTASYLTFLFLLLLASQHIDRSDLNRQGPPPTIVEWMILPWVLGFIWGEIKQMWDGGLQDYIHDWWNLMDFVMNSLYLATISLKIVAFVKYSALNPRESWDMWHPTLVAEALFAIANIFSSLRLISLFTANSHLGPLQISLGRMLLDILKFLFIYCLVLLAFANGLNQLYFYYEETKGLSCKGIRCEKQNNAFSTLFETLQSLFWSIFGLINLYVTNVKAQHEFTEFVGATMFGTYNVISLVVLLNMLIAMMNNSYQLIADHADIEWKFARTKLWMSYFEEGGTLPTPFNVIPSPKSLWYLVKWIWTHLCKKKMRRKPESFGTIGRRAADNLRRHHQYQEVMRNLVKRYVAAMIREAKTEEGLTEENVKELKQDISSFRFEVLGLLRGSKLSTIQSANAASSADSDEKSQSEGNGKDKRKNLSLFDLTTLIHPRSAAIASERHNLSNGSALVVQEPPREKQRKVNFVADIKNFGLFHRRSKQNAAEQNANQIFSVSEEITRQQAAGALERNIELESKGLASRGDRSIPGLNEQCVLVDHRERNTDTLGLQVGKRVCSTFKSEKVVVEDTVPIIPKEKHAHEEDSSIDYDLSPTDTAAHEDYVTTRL
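Test system – stable TRPC4beta/mu-opioid receptor HEK293 cells · Probe or stimulus – DAMGO, a submaximal dose followed by a maximal one · Dosing – one concentration per compound · Signal – Fluo4 calcium fluorescence by kinetic imaging, 5 s 1 Hz baseline · Evaluation – per-well B score of integrated baseline-normalized Fluo4 ratio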
TRPC4 agonist – activators of mouse TRPC4 channel, primary screen, Fluo4 calcium, HEK293 TRPC4beta/mu-opioid cells. Fluo4 calcium fluorescence; stronger effect = higher value. B-score at 10 µM. 310,000 compounds, 0.49% hits;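 active = B-score above 5 SD of library B-scores, and initial fluorescence ratio not above library mean plus 5 SD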;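 note: positive B-score marks a calcium rise read as TRPC4 activation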
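Material: HEK293 stable line with TRPC4beta plus mu-opioid receptor; technique: Fluo4 calcium-sensitive dye fluorescence, kinetic, 1 Hz baseline; timing: Fluo4 dye loading 45 min at room temperature, 110 s recording; controls: assay buffer as low control, maximal DAMGO as high control; read-out: integrated baseline-normalised fluorescence ratio, converted to per-well B score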
TRPC6 activator – mouse TRPC6 channel activators, primary screen, cell-based, HEK293, membrane potential dye | HEK293-TRPC6 membrane potential dye fluorescence; stronger effect = higher value | B-score at 10 µM | 310,000 compounds, 0.13% hits;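 active = B-score of the integrated fluorescence ratio above library mean plus 3 SD, and starting fluorescence ratio within library mean plus 5 SD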;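 note: higher score means more depolarization so channel activation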
TRPC4 PAM – positive allosteric modulators of TRPC4, primary screen, cell-based, mouse TRPC4beta, HEK293 mu-opioid, Fluo-4 calcium; Short transient receptor potential channel 4 (Mus musculus), Q9QUQ5; DAMGO EC20, Fluo-4 Ca2+ flux; stronger effect = higher value; B-score at 10 µM; 310,000 compounds, 0.42% hits; AID 2227, 2009;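 active = B-score of calcium response area above 5 SD of library B-scores, with initial fluorescence ratio within 5 SD of library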;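 note: B-score of integrated fluorescence ratio over time as area under calcium response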
TRPC6 inh – mouse TRPC6 channel inhibitors, primary screen, cell-based, HEK293, membrane potential dye | ACh-evoked depolarization; stronger effect = lower value | AID 2553, 2010 | Short transient receptor potential channel 6 (Mus musculus), Q61143 | 310,000 compounds, 1.1% hits | B-score at 10 µM;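 active = B-score under library mean minus 3 SD, initial fluorescence not abnormally high, positive integrated signal ratio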;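 note: B-score derived from integrated fluorescence ratio over the kinetic read; more negative B-score means stronger inhibition of depolarization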
TRPC4 spec 2 – mouse TRPC4 off-target activity of TRPC6 inhibitors, second screen. shares compounds with TRPC6 inh. AID 2776. 920 compounds, 42% hits. inhibition, % at 10 µM. HEK293 TRPC4/MOR, membrane potential dye fluorescence; channel activated by saturating DAMGO dose;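 active = compounds whose fluorescence signal differed from control wells by over 3 SD, either direction, in both duplicate plates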
TRPC4 spec – mouse TRPC4 modulation by TRPC6 hits, confirmation, selectivity assay for TRPC6 inhibitor project, cell-based, HEK293 TRPC4/mu-opioid, membrane potential dye. shares compounds with TRPC6 inh. membrane potential fluorescence. activity change, negative = inhibition, % at 10 µM. 920 compounds, 61% hits. AID 2777, 2010;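 active = rise or fall in signal beyond 3 SD of buffer-only wells in both replicate plates, either sign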;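 note: integrated kinetic ratio of fluorescence range over baseline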
HEK293 MPD ctr 2-1 – nonspecific membrane potential effects, parental HEK293, confirmation, counter-screen for TRPC6 inhibitor project, cell-based, second counter screen. shares compounds with TRPC6 inh. 920 compounds, 31% hits. signal change vs control, % at 10 µM. AID 2779, 2010. parental HEK293 membrane potential dye fluorescence; maximal acetylcholine challenge after compound addition;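 active = membrane potential signal moving either way by over 3 SD of the maximum-effect control, in both duplicate plates, meaning non-specific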
HEK293 MPD ctr-1 – membrane potential modulation in parental HEK293, confirmation, counter-screen for TRPC6 inhibitor project, cell-based. parental HEK293 membrane potential dye fluorescence. 920 compounds, 60% hits. membrane potential signal change, % at 10 µM. shares compounds with TRPC6 inh;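 active = membrane potential signal shifting up or down by more than 3 SD of buffer-only wells, on both duplicate plates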
HEK293 MPD ctr-2 – parental HEK293 membrane potential modulation, confirmation, counter-screen for TRPC6 modulator project, cell-based; shares compounds with TRPC6 inh; membrane potential signal change, % at 10 µM; membrane potential dye fluorescence; 2,400 compounds, 51% hits; AID 488924, 2010;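 active = membrane potential signal moves up or down beyond 5 SD from buffer-only wells, on both duplicate plates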
HEK293 MPD ctr 2-2 – second counter-screen for TRPC6 modulators: effect in parental HEK293 cells; AID 488926; membrane potential dye fluorescence; after compound, maximal acetylcholine stimulation; 2,400 compounds, 14% hits; shares compounds with TRPC6 inh; inhibition, % at 10 µM;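 active = membrane potential signal drops by more than 5 SD from the mean control signal, in both duplicate plates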;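 note: plate controls were acetylcholine ECmax control wells for no effect and buffer only wells for full effect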
TRPC4/MOR mod – TRPC4 modulation by TRPC6 hit compounds, confirmation, selectivity assay for TRPC6 modulator project, cell-based, HEK293 TRPC4/mu-opioid, membrane potential dye, mouse; 2,400 compounds, 69% hits; percent change from control (negative = decrease, positive = increase), % at 10 µM; AID 488927, 2010; membrane potential fluorescence; shares compounds with TRPC6 inh;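 active = membrane potential signal moved up or down beyond 5 SD of buffer control wells, in both duplicate plates, actives on both sides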;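 note: plate controls were assay buffer wells for no effect and DAMGO maximal-effect wells for full effect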
TRPC4 ctr inh 2 – second selectivity test of TRPC6 modulators against mouse TRPC4. 2,400 compounds, 55% hits. HEK293 TRPC4/mu-opioid, membrane potential dye fluorescence; stimulated with maximal-effect DAMGO. inhibition, % at 10 µM. shares compounds with TRPC6 inh;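 active = drop in membrane potential signal beyond 5 SD of the control wells in both duplicate plates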;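 note: TRPC4 counter screen for TRPC6 hits run under conditions tuned for TRPC6 not TRPC4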
TRPC6 inh conf – mouse TRPC6 channel inhibitors, confirmation, HEK293 cells, membrane potential dye, duplicate; 3,300 compounds, 43% hits; inhibition, % at 10 µM; shares compounds with TRPC6 inh; ACh-evoked depolarization;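 active = fluorescence ratio falls more than 5 SD below the full-stimulation control mean, in both duplicate runs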;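 note: integrated fluorescence ratio of peak minus minimum over baseline after agonist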
TRPC6 act conf – mouse TRPC6 channel activators, confirmation, HEK293 cells, membrane potential dye, duplicate; shares compounds with TRPC6 inh; HEK293-TRPC6 membrane potential dye fluorescence, FDSS; activation, % at 10 µM; 2,800 compounds, 11% hits; AID 488961, 2010;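 active = ratio signal rise beyond 5 SD above unstimulated control wells' mean, seen in both duplicate runs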;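 note: plate controls were buffer EC0 wells for no effect and acetylcholine ECmax response for full effect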
* hit, by the source's call; i = inactive; x = no result given; ! = not active in a repeat.

SMILES	TRPC4 inh	TRPC4 agonist	TRPC6 activator	TRPC4 PAM	TRPC6 inh	HEK293 MPD ctr-2	HEK293 MPD ctr 2-2	TRPC4/MOR mod	TRPC4 ctr inh 2	TRPC6 inh conf	TRPC6 act conf	others
CCOC(=O)C1(CCOc2ccccc2)CCN(Cc2nccn2CC)CC1	i	i	i	i	i	x	x	x	x	x	x
Cc1cc(C)n(-c2nc(SCCN(C)C)c3c4c(sc3n2)COC(C)(C)C4)n1	i	i	i	i	-9.8*	x	x	x	x	57%*	i	TRPC4 spec 2=48%*;TRPC4 spec=-15%*;HEK293 MPD ctr 2-1=i;HEK293 MPD ctr-1=-304%*
C/C(=N\NC(=O)c1ccncc1)c1cccc(NC(=O)c2ccc(C(C)(C)C)cc2)c1	i	i	i	i	i	x	x	x	x	x	x
Nc1cccc2nc3ccccc3cc12	i	i	i	i	-7.2*	x	x	x	x	83%*	i	TRPC4 spec 2=23%*;TRPC4 spec=-36%*;HEK293 MPD ctr 2-1=18%*;HEK293 MPD ctr-1=-413%*
O=C(CN1C(=O)c2ccc(Br)cc2C1=O)NCC1CCCO1 (stereo unspecified)	i	i	i	i	-8.9*	i	i	i	i	82%*	x
O=C(O)c1cc(Br)ccc1NS(=O)(=O)c1cccc2nsnc12	i	i	13*	i	i	i	i	16%*	i	i	34%*
CCc1cc(-c2[nH]ncc2-c2ccc3c(c2)OCO3)c(O)cc1O	i	i	i	i	-5.3*	i	i	i	70%*	65%*	i
CC(C)(C)NC(=O)C(c1ccc(F)cc1)N(Cc1ccco1)C(=O)CCC(=O)Nc1ccccn1 (stereo unspecified)	i	i	i	i	-6*	354%*	i	78%*	i	i	x
COc1ccccc1OCC(=O)NNc1c2ccccc2nc2ccccc12	i	i	i	i	i	x	x	x	x	x	x
CN1CCc2cc3c(c4c2[C@H]1[C@H](O)c1ccccc1-4)OCO3	i	i	i	i	-5.1*	i	i	-24%*	48%*	i	i
CC1CCN(Cc2ccc(NC(=O)CC3Oc4ccccc4NC3=O)cc2)CC1 (stereo unspecified)	i	i	i	i	-10*	x	x	x	x	81%*	i	TRPC4 spec 2=i;TRPC4 spec=i;HEK293 MPD ctr 2-1=-8.0%*;HEK293 MPD ctr-1=i
O=C1C2CCCN2C(c2cccs2)N1c1ccc(F)cc1 (stereo unspecified)	i	i	i	i	i	x	x	x	x	x	x
CCOC(=O)c1nc2cc3n(c(C)c-2c1C)C(C)C(C)=C3C (stereo unspecified)	i	i	i	i	-8.1*	x	x	x	x	i	i	TRPC4 spec 2=70%*;TRPC4 spec=7.3%*;HEK293 MPD ctr 2-1=-192%*;HEK293 MPD ctr-1=i
Cc1cccn2c(=O)c3cc(C(=O)NCC4CCCO4)c(=N)n(C4CCCC4)c3nc12 (stereo unspecified)	i	i	i	i	-5.8*	-82%*	i	-16%*	32%*	i	i
Cc1cccc(C)c1OCC(O)CN1CCC(CN2C(=O)c3cccc4cccc(c34)C2=O)CC1 (stereo unspecified)	i	i	i	i	-8.3*	x	x	x	x	64%*	i	TRPC4 spec 2=40%*;TRPC4 spec=-18%*;HEK293 MPD ctr 2-1=i;HEK293 MPD ctr-1=-200%*
Cc1ccccc1N(C(=O)c1snc(C(N)=O)c1N)C(C(=O)NC1CCCCC1)c1ccc(O)cc1 (stereo unspecified)	i	i	i	i	i	x	x	x	x	x	x
COc1ccc(OC)c(CNc2ncc(-c3cccc([N+](=O)[O-])c3)n2C)c1	i	i	i	i	i	x	x	x	x	x	x
Cc1nc2c(C)cccc2c2c1COC2	i	i	i	i	-9.1*	x	x	x	x	61%*	i	TRPC4 spec 2=i;TRPC4 spec=-30%*;HEK293 MPD ctr 2-1=36%*;HEK293 MPD ctr-1=-434%*
CCN1C(=S)SC(=O)C1=C1C=C(C)N(CCO)C(C)=C1	i	47*	40*	i	i	812%*	159%*	134%*	i	x	458%*
CCN(CC)CCCNC(=O)c1ccc2c(SCC(=O)O)c3c(nc2c1)CCC3	i	i	i	i	i	x	x	x	x	x	x
Cc1nc(SC(C)C(=O)c2c(N)n(C)c(=O)n(C)c2=O)c2c(C)c(C)sc2n1 (stereo unspecified)	i	i	i	i	i	x	x	x	x	x	x
CCOP(=O)(OCC)c1nc(-c2cccc3ccccc23)oc1NCc1ccccc1	i	i	i	i	i	x	x	x	x	x	x
O=C(NCc1ccc(Cl)cc1)c1ccc(NC(=O)C2CCCO2)cc1 (stereo unspecified)	i	i	i	i	i	x	x	x	x	x	x
N#C/C(=C\c1c(N2CCCCC2)nc2ccccn2c1=O)S(=O)(=O)c1ccccc1	i	i	i	i	-5.3*	i	i	-14%*	48%*	i	i
COc1ccc2nc(NCc3ccccc3)[nH]c2c1	-7*	i	i	i	-5.2*	i	i	i	90%*	i	i
